Experiment [1] has as its system C6. Kind of experiment: Cytotoxicity against rat C6 cells assessed as reduction in cell viability after 48 hrs by MTT assay. Format: functional, cell-based. The settings on record: for IC50: C6, 48 h. The method, boiled down: (§1)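 C6 rat glioma cells in DMEM/10% FBS at 37 °C, 5% CO2. Seeded at 1 × 10^4 cells/well and exposed 48 h to 5–50 μM in DMSO, with a 1% DMSO vehicle control. MTT added at 0.5 mg/mL final for 60 min at 37 °C. Formazan dissolved in DMSO and read at 492 nm. Viability expressed as % of control. IC50 by linear regression of % inhibition against log concentration.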
For orientation: Formazan colour is commonly taken as a measure of viable cells.

Experiment [2] concerns C6. Kind of experiment: Antiproliferative activity against rat C6 cells at 5 to 50 uM after 48 hrs by Neubauer chamber method. Format: functional, cell-based. The procedure, abridged: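 C6 rat glioma cells (ATCC) grown in DMEM/10% FBS with penicillin/streptomycin and Fungizone at 37 °C, 5% CO2. Plated at 5 × 10^3 cells/well and treated 48 h with 5, 10, 25 or 50 μM, dissolved in DMSO. Vehicle control was 1% DMSO. Cells then trypsinized and aliquots counted in a Neubauer chamber. ANOVA with Tukey post-test versus control.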

Experiment [3] relates to C6. Kind of experiment: Cytotoxicity against rat C6 cells assessed as reduction in cell viability at 5 uM after 48 hrs by MTT assay relative to control. Format: functional. The method, boiled down: as §1
For experiment [4], the system named is C6. Kind of experiment: Potency index, ratio of monastrol-palmitic acid IC50 to compound IC50 for cytotoxicity against rat C6 cells. Format: functional.
Experiment [5] relates to C6. The experiment in a line: Cytotoxicity against rat C6 cells assessed as reduction in cell viability at 10 uM after 48 hrs by MTT assay. It is filed as functional, cell-based. The procedure, abridged: as §1

Activity calls are given as the source filed them. The calls are words filed in the database; no cut-off is given here.

A word on the IC50: it is the concentration that inhibits the measured activity by half. Take `CCCCCCCCCCCCCCCC1=C(C(=O)OC)C(c2cccc(O)c2)NC(=O)N1` (stereo not drawn): in the experiment on C6 [1], the IC50 amounted to 79.4 µM. In addition, the result with C6 [2] and in the experiment on C6 [3] was Active.

Regarding `CCCCCCCC/C=C\CCCCCCCC1=C(C(=O)OC)C(c2cccc(O)c2)NC(=S)N1` (stereo not drawn), in the experiment with C6 [1], the IC50 is 38.4 µM. Further, the outcome in the experiment on C6 [2] was Active.

For the compound `CCCCCCCCCCCCCCCC1=C(C(=O)OC)C(c2cccc(O)c2)NC(=S)N1` (stereo not drawn), in the experiment on C6 [1], the Activity result was “Dose-dependent effect” and the IC50 was 5.11 µM. The outcome with C6 [2] was Active. The Activity in the experiment on C6 [3] was found to be 50%. Besides, the “Ratio IC50” value with C6 [4] came out at 2.5.

`CCOC(=O)C1=C(C)NC(=S)NC1c1cccc(O)c1` (stereo not drawn) [MONASTROL]: the IC50 with C6 [1] came to 87.8 µM. In the experiment with C6 [2], the result was Active.

Regarding `CCCCCCCC/C=C\CCCCCCCC1=C(C(=O)OC)C(c2cccc(O)c2)NC(=O)N1` (stereo not drawn), in the experiment on C6 [1], the IC50 is 166 µM. The result in the experiment with C6 [2] and in the experiment with C6 [5] was Active.

Regarding `CCCCCCCCCCCCCCCCCC1=C(C(=O)OC)C(c2cccc(O)c2)NC(=O)N1` (stereo not drawn), the IC50 in the experiment with C6 [1] is 21.8 µM. The outcome in the experiment on C6 [2] and in the experiment with C6 [3] was Active.

For the compound `CCCCCCCCCCCCCCCCCC1=C(C(=O)OC)C(c2cccc(O)c2)NC(=S)N1` (stereo not drawn), in the experiment with C6 [1], the Activity result is “Dose-dependent effect” and the 50% inhibitory concentration (IC50) came out at 6.85 µM. In addition, the result in the experiment with C6 [2] was Active. The Activity in the experiment on C6 [3] stood at 50%. In addition, the “Ratio IC50” value in the experiment on C6 [4] is given as 2.5.

(Values after ChEMBL document CHEMBL4257532, “Synthesis and antitumoral activity of novel analogues monastrol-fatty acids against glioma cells” (Medchemcomm, 2018).)
